Test system: naïve CD4^+ T cells
Experiment: pMHCII tetramer-based cell enrichment of spleen and lymph node cells
Design: species or system mouse
Settings: B6 mice; for fold smaller than the 2W:I-A^b-specific naïve population: spleen and lymph nodes (3K: spleen and lymph nodes or thymus), Fig. 3B, C, 4D; for size of naïve CD4+ T cell population specific for peptide:I-A^b: spleen and lymph nodes, mean, Fig. 4D, 6D
Summary of the method: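 Spleen and lymph node cells from individual naïve B6 mice were enriched with peptide:I-A^b tetramers. Tetramer-binding CD4⁺ T cells were counted as total cells per mouse, and group means were taken across individual mice.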

Sequence	fold smaller than the 2W:I-A^b-specific naïve population [fold]	size of naïve CD4+ T cell population specific for peptide:I-A^b [cells]
EAGGALANWAVDSA [1G]	3	127 ± 39
EARGALANWAVDSA [1R]	3	108 ± 36
EAGGALANGAVDSA [2G]	6	62 ± 13
